Measured values pooled from the literature.
Each line is one published result; the experiments were not run side by side.
Target: Serine/threonine-protein kinase PAK 6 (PAK6, Homo sapiens, UniProt Q9NQU5)

Structure (SMILES) | effect on | technique | concentration | remaining binding
Cc1cnn2ncc(-c3ccnc(N(C)C)n3)c2c1 | binding |  | 1 µM | 93%
O=C(NC[C@@H]1[C@H]2CN(C(=O)OCc3cc(C(F)(F)F)cc(C(F)(F)F)c3)C[C@@H]12)c1ccc2[nH]nnc2c1 | cell-free assay | competition with immobilised ligand | 1 µM | 93%
C[C@@H](c1ccc(-n2cnc3c(N)ncnc32)cc1)N1CCc2nn(C)c(Cc3ccccc3)c2C1=O | binding | competition with immobilised ligand | 0.1 µM | 96%
N#CC1(c2ccccn2)CCN(Cc2cc(C(=O)N3CCCC3)c(=O)n3ccccc23)CC1 | cell-free assay | competition with immobilised ligand | 1 µM | 100%
CN(CCCC(F)(F)F)c1nccc(-c2cnn3ncccc23)n1 | binding |  | 1 µM | 100%
FC(F)(F)Oc1cccc(-c2cnc3ccc(-c4ccncc4)nn23)c1 | cell-free assay | competition with immobilised ligand | 5 µM | 53%
COc1cnc(Nc2cccc(S(N)(=O)=O)c2)nc1N1CCN(c2ccccc2)C(=O)C1 | binding | competition with immobilised ligand | 1 µM | 100%
CO[C@@H](C)c1c(Nc2ccc([C@@H](N(C)C(=O)C3CCS(=O)(=O)CC3)C(F)(F)F)cc2)cnc2cc(Cl)nn12 | cell-free assay | competition with immobilised ligand | 1 µM | 100%
CN(C)c1nccc(-c2cnc3ncccn23)n1 | binding |  | 1 µM | 98%
c1ccc(N2CCN(Cc3nc4ccccc4[nH]3)CC2)nc1 | cell-free assay | competition with immobilised ligand | 1 µM | 100%
COc1ccnn2ncc(-c3ccnc(N(C)C)n3)c12 | binding |  | 1 µM | 97%
O=C(c1ccc(Nc2ncc(Cl)c(-c3cc4ccccc4s3)n2)cc1)N1CCC(N2CCCC2)CC1 | binding | competition with immobilised ligand | 1 µM | 62%
CN(C(=O)c1ccccc1)c1cc(N(C)c2ccc3c(c2)CCc2ccc(C(=O)NCCN4CCOCC4)cc2C3=O)ccc1F | cell-free assay | competition with immobilised ligand | 1 µM | 100%
O=C(Nc1c[nH]nc1C(=O)NC1CCNCC1)c1cc(F)cc(F)c1 | binding | competition with immobilised ligand | 1 µM | 100%
CC1=C(C#N)[C@@H](c2ccc3[nH]nc(C)c3c2)C(C#N)=C(c2ccc(Cl)cc2)N1 | cell-free assay | competition with immobilised ligand | 1 µM | 100%
C[C@@H]1CCN(c2nccc(-c3cnn4ncccc34)n2)C1 | binding |  | 1 µM | 87%
Cc1cnc(Nc2ccc(C(=O)N3CCC(N4CCCC4)CC3)cc2)nc1-c1cc2ccccc2s1 | binding | competition with immobilised ligand | 1 µM | 63%
COc1cnc(Nc2cccc(S(N)(=O)=O)c2)nc1N1CCN(c2ccccc2)CC1 | binding | competition with immobilised ligand | 1 µM | 100%
CN(c1nccc(-c2cnn3ncccc23)n1)C1CC1 | binding |  | 1 µM | 100%
O=C(c1ccc(Nc2ncc(Cl)c(-c3ccc(Cl)s3)n2)cc1)N1CCC(N2CCCC2)CC1 | binding | competition with immobilised ligand | 1 µM | 52%
